Reference: ChEMBL document CHEMBL4376827, “Structure-Activity Relationship Studies To Identify Affinity Probes in Bis-aryl Sulfonamides That Prolong Immune Stimuli” (J Med Chem, 2019)

How the values were obtained:
Homo sapiens [1] = organism: Homo sapiens; test: Activation of IFNalpha signalling in human ISRE-bla-THP1 cells assessed as increase in type-1 IFN-alpha induced ISRE activity at 5 uM preincubated for 16 hrs followed by CCF4-AM substrate addition and measured after 3 hrs by FRET based assay relative to control; format: cell-based
Summary of the method: (§1)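 ISRE-bla THP-1 cells, 5×10^4/well, in RPMI with 10% dialyzed FBS, 0.1 mM non-essential amino acids, 1 mM pyruvate and pen/strep. Cells are co-treated with IFN-α (final 100 U/mL) and compound: 5 μM single point or graded concentrations, 0.05% DMSO. After 16 h, CCF4-AM is added for 3 h at RT in the dark.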

THP-1 = test: Cytotoxicity against human THP1 cells assessed as reduction in cell viability at 5 uM incubated for 18 hrs by MTT assay relative to control; conditions: thp-1, 18 h
Homo sapiens [2] = organism: Homo sapiens; test: Activation of LPS-induced NF-kappaB activity in human THP1-Blue-NF-kappaB cells assessed as increase in SEAP reporter activity at 5 uM incubated for 20 hrs by quanti-blue SEAP assay relative to control
Summary of the method: (§2)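 THP1-Blue NF-κB cells, 10^5/well, in RPMI with 10% FBS, pen/strep and Normocin. Compound (5 μM single point or graded concentrations, 0.05% DMSO) is added together with LPS; methods give final LPS 10 μg/mL, table footnote gives 10 ng/mL. Supernatant SEAP is read after 20 h by QuantiBlue colorimetry at 630 nm.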

[3] = Activation of LPS-induced NF-kappaB activity in human THP1-Blue-NF-kappaB cells assessed as increase in SEAP reporter activity incubated for 20 hrs by quanti-blue SEAP assay; summary of the method: as §2
[4] = Activation of IFNalpha signalling in human ISRE-bla THP1 cells assessed as increase in type-1 IFN-alpha induced ISRE activity preincubated for 16 hrs followed by CCF4-AM substrate addition and measured after 3 hrs by FRET based assay; format: cell-based; conditions: THP-1; summary of the method: as §1

SMILES	Activity (Homo sapiens [1]) [%]	Activity (THP-1) [%]	Activity (Homo sapiens [2]) [%]	EC50 [3] [nM]	EC50 [4] [nM]
CCOc1ccc(S(=O)(=O)Nc2ccc(Cl)c(OC)c2)cc1	99	83.7	126	–	–
CCOc1ccc(S(=O)(=O)N(CCCO)c2cc(OC)c(Cl)cc2OC)cc1	178	68.5	219	–	–
COc1cc(NS(=O)(=O)c2ccccc2OC)c(OC)cc1Cl	101	92.1	96	–	–
C#CCN(c1cc(OC)c(N=[N+]=[N-])cc1OC)S(=O)(=O)c1ccc(OCC)cc1	182	73.4	217	–	–
CCOc1ccc(S(=O)(=O)N(CCc2ccccc2)c2cc(OC)c(Cl)cc2OC)cc1	141	44	131	–	–
COc1cc(NS(=O)(=O)c2ccc(C#N)cc2)c(OC)cc1Cl	106	102.9	97	–	–
C#CCOc1ccc(S(=O)(=O)Nc2cc(OC)c(Cl)cc2OC)cc1	99	80.9	97	–	–
CCOC(=O)CCCN(c1cc(OC)c(Cl)cc1OC)S(=O)(=O)c1ccc(OCC)cc1	199	80.1	199	–	–
COc1cc(NS(=O)(=O)c2ccc(OC)c(Br)c2)c(OC)cc1Cl	101	85	87	–	–
CCOc1ccc(S(=O)(=O)N(CCCNC(=O)CCCC[C@H]2SC[C@H]3NC(=O)N[C@H]32)c2cc(OC)c(Cl)cc2OC)cc1	175	69.6	195	–	–
COc1ccc(S(=O)(=O)Nc2cc(OC)c(Cl)cc2OC)cc1N	166	77.3	158	–	–
CCCCOc1ccc(S(=O)(=O)Nc2cc(OC)c(Cl)cc2OC)cc1	106	95.3	101	–	–
COc1cc(NS(=O)(=O)c2ccc(CN)cc2)c(OC)cc1Cl	111	97	103	–	–
COc1cc(NS(=O)(=O)c2ccc(Oc3ccccc3)cc2)c(OC)cc1Cl	95	91.3	98	–	–
CCOc1ccc(S(=O)(=O)Nc2cc(OC)c(N)cc2OC)cc1	102	92.2	101	–	–
CCOc1ccc(S(=O)(=O)Nc2cc(OC)c(Br)cc2OC)cc1	235	68.8	176	–	–
COc1cccc(S(=O)(=O)Nc2cc(OC)c(Cl)cc2OC)c1	104	79.6	116	–	–
CCOc1ccc(S(=O)(=O)Nc2cc(OC)c([N+](=O)[O-])cc2OC)cc1	110	79.2	133	–	–
CCCCCN(c1cc(OC)c(Cl)cc1OC)S(=O)(=O)c1ccc(OCC)cc1	105	72.9	135	–	–

SMILES	Activity (Homo sapiens [1]) [%]	Activity (THP-1) [%]	Activity (Homo sapiens [2]) [%]	EC50 [3] [nM]	EC50 [4] [nM]
CCOc1ccc(S(=O)(=O)N(CCCNC(=O)c2ccc(-c3c4ccc(=[N+](C)C)cc-4oc4cc(N(C)C)ccc34)c(C(=O)O)c2)c2cc(OC)c(Cl)cc2OC)cc1	123	76.9	111	–	–
C#CCOCCOCCOCCN(c1cc(OC)c(Cl)cc1OC)S(=O)(=O)c1ccc(OCC)cc1	130	73.7	107	–	–
CCCN(c1cc(OC)c(Cl)cc1OC)S(=O)(=O)c1ccc(OCC)cc1	199	71.6	227	–	–
CCOc1ccc(S(=O)(=O)N(CCCNC(=O)CCCC[C@H]2SC[C@H]3NC(=O)N[C@H]32)c2cc(OC)c(N=[N+]=[N-])cc2OC)cc1	140	73.8	162	–	–
COc1cc(NS(=O)(=O)c2ccc(OC)c(N=[N+]=[N-])c2)c(OC)cc1Cl	104	87.2	104	–	–
CCCCCCN(c1cc(OC)c(Cl)cc1OC)S(=O)(=O)c1ccc(OCC)cc1	99	95.2	81	–	–
CCOc1ccc(S(=O)(=O)Nc2cc(OC)c(N=[N+]=[N-])cc2OC)cc1	201	76.6	215	–	–
CCNC(=O)CCCN(c1cc(OC)c(Cl)cc1OC)S(=O)(=O)c1ccc(OCC)cc1	137	78.2	206	–	–
CCCCCCCN(c1cc(OC)c(Cl)cc1OC)S(=O)(=O)c1ccc(OCC)cc1	95	90.4	108	–	–
CCOc1ccc(S(=O)(=O)Nc2ccc(Cl)cc2OC)cc1	109	78.3	141	–	–
CCOc1ccc(S(=O)(=O)N(CCCC(=O)O)c2cc(OC)c(Cl)cc2OC)cc1	151	73.4	230	–	–
COc1cc(NS(=O)(=O)c2ccc(C(N)=O)cc2)c(OC)cc1Cl	94	91	103	–	–
COc1ccc(S(=O)(=O)Nc2cc(OC)c(Cl)cc2OC)cc1	219	69.6	226	1850	1400
C#CCN(c1cc(OC)c(Cl)cc1OC)S(=O)(=O)c1ccc(OCC)cc1	213	72	232	–	–
COc1cc(NS(=O)(=O)c2ccc([N+](=O)[O-])cc2)c(OC)cc1Cl	103	97.4	101	–	–
COc1cc(NS(=O)(=O)c2ccc(O)cc2)c(OC)cc1Cl	104	85.2	98	–	–
C#CCCN(c1cc(OC)c(Cl)cc1OC)S(=O)(=O)c1ccc(OCC)cc1	201	70.1	206	–	–
CCOc1ccc(S(=O)(=O)N(Cc2ccccc2)c2cc(OC)c(Cl)cc2OC)cc1	159	71.7	181	–	–
CCOc1ccc(S(=O)(=O)N(CCCNC(=O)CCCCCNC(=O)c2ccc3c(c2)C(=O)OC32c3ccc(O)cc3Oc3cc(O)ccc32)c2cc(OC)c(Cl)cc2OC)cc1	96	98.1	–	–	–

SMILES	Activity (Homo sapiens [1]) [%]	Activity (THP-1) [%]	Activity (Homo sapiens [2]) [%]	EC50 [3] [nM]	EC50 [4] [nM]
CCCCCCCCCCCCN(c1cc(OC)c(Cl)cc1OC)S(=O)(=O)c1ccc(OCC)cc1	100	93	97	–	–
COc1cc(NS(=O)(=O)c2ccc(C(=O)O)cc2)c(OC)cc1Cl	104	98.2	89	–	–
COC(=O)c1ccc(S(=O)(=O)Nc2cc(OC)c(Cl)cc2OC)cc1	202	74.4	191	–	–
CCOc1ccc(S(=O)(=O)N(CCCN)c2cc(OC)c(N=[N+]=[N-])cc2OC)cc1.Cl	117	68.9	138	–	–
CCOc1ccc(S(=O)(=O)N(CCCN)c2cc(OC)c(Cl)cc2OC)cc1.Cl	182	71	189	3320	3040
CCCc1ccc(S(=O)(=O)Nc2cc(OC)c(Cl)cc2OC)cc1	103	85.7	102	–	–
C#CCCCN(c1cc(OC)c(Cl)cc1OC)S(=O)(=O)c1ccc(OCC)cc1	184	70.7	182	–	–
CCOC(=O)CN(c1cc(OC)c(Cl)cc1OC)S(=O)(=O)c1ccc(OCC)cc1	184	81.4	202	–	–
COc1cc(NS(=O)(=O)c2ccc(CNC(=O)OC(C)(C)C)cc2)c(OC)cc1Cl	101	109.2	100	–	–
CCOc1ccc(S(=O)(=O)N(CCCNC(=O)OC(C)(C)C)c2cc(OC)c(Cl)cc2OC)cc1	140	75.6	134	–	–
CCCCN(c1cc(OC)c(Cl)cc1OC)S(=O)(=O)c1ccc(OCC)cc1	156	77.7	192	–	–
CNC(=O)c1ccc(S(=O)(=O)Nc2cc(OC)c(Cl)cc2OC)cc1	105	77	103	–	–
COc1cc(NS(=O)(=O)c2ccc(N)cc2)c(OC)cc1Cl	103	96	101	–	–
CCOc1ccc(S(=O)(=O)N(c2cc(OC)c(Cl)cc2OC)C(C)C)cc1	169	103.2	76	–	–
CCOc1ccc(S(=O)(=O)Nc2cc(OC)ccc2OC)cc1	96	73.1	116	–	–
CCOc1ccc(S(=O)(=O)Nc2cc(OC)c(Cl)c(OC)c2)cc1	218	71.4	179	–	–
CCOc1ccc(S(=O)(=O)N(CC(C)C)c2cc(OC)c(Cl)cc2OC)cc1	193	76.7	175	–	–
CCOC(=O)c1ccc(S(=O)(=O)Nc2cc(OC)c(Cl)cc2OC)cc1	169	70.8	189	–	–
CCCOc1ccc(S(=O)(=O)Nc2cc(OC)c(Cl)cc2OC)cc1	125	71.3	149	–	–
